Experiments:
Type in all cases: functional
[1] = test system: Rattus norvegicus; assay: Effective dose inhibiting ethanol-induced lesions was determined 1 h, after oral administration of absolute ethanol in rat
Outline: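 Rats fasted and water-deprived 20 h; compound in 0.4% methylcellulose/saline given orally (1–30 mg/kg) 30 min before oral absolute ethanol (1 mL). Killed 1 h after ethanol; stomach opened along greater curvature, linear hemorrhagic lesion lengths summed per stomach. ED50 for lesion inhibition by regression analysis.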

[2] = test system: Canis familiaris; assay: Inhibition of histamine stimulated gastric acid secretion in adult mongrel dogs at 5 mg/kg i.v.; settings: Canis lupus familiaris, Stomach, route intravenous
Outline: (§1)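 Mongrel dogs with surgically prepared Heidenhain pouches under histamine infusion; compound given iv (0.1–5 mg/kg) 1 h after infusion start. Pouch juice collected every 30 min, volume recorded, aliquot titrated for acid; outputs summed over 3 h post-dose, compared with the same animal's control. ED50 by linear regression.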

[3] = test system: Rattus norvegicus; assay: Antisecretory activity of intraperitoneally injected compound (40 mg/kg) in pylorus-ligated rat
Outline: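 Rats fasted 24 h, anesthetized, pylorus ligated; compound in 2.5% Tween 80 given ip (0.5 mL/200 g) at ligation. Killed 4 h later; gastric contents volume recorded, aliquots titrated with 0.1 N NaOH for acid output. Six rats per compound, eight controls; percent inhibition computed, Student's t test.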

[4] = test system: Canis familiaris; assay: Effective dose required to reduce acid out put when administered perorally in dog; settings: Canis lupus familiaris, po
Outline: (§2)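 Heidenhain pouch mongrel dogs receiving histamine infusion; compound given orally by gavage 1 h after infusion began. Acid output from 30-min collections (volume, titrated aliquot) summed for 3 h after dosing, each dog its own control. ED50 derived by linear regression from percent inhibition across doses.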

[5] = test system: Canis familiaris; assay: Inhibition of histamine stimulated gastric acid secretion in adult mongrel dogs at 2 mg/kg compound administered perorally; settings: Canis lupus familiaris, Stomach, route oral; outline: as §2
[6] = test system: Canis familiaris; assay: Inhibition of histamine stimulated gastric acid secretion in adult mongrel dogs at 4 mg/kg administered perorally; settings: Canis lupus familiaris, Stomach, route oral; outline: as §2
[7] = test system: Canis familiaris; assay: Inhibition of histamine stimulated gastric acid secretion in adult mongrel dogs at 0.1 mg/kg compound administered intravenously; settings: Canis lupus familiaris, Stomach, route intravenous; outline: as §1
[8] = test system: Canis familiaris; assay: Inhibition of histamine stimulated gastric acid secretion in adult mongrel dogs at 1 mg/kg i.v.; settings: Canis lupus familiaris, Stomach, route intravenous; outline: as §1
[9] = test system: Canis familiaris; assay: Inhibition of histamine stimulated gastric acid secretion in adult mongrel dogs at 8 mg/kg compound administered perorally; settings: Canis lupus familiaris, Stomach, route oral; outline: as §2
[10] = test system: Canis familiaris; assay: Effective dose required to reduce acid out put when administered intravenously in dog; settings: Canis lupus familiaris, iv; outline: as §1
[11] = test system: Canis familiaris; assay: Inhibition of histamine stimulated gastric acid secretion in adult mongrel dogs at 2 mg/kg i.v.; settings: Canis lupus familiaris, Stomach, route intravenous; outline: as §1
[12] = test system: Canis familiaris; assay: Effective dose required to reduce acid out put when administered perorally in dog;Value ranges from(1.6-13.4).; settings: Canis lupus familiaris, po; outline: as §2
[13] = test system: Canis familiaris; assay: Effective dose required to reduce acid out put when administered intravenously in dog;Value ranges from […]; settings: Canis lupus familiaris, iv; outline: as §1
[14] = test system: Canis familiaris; assay: Effective dose required to reduce acid out put when administered perorally in dog;Value ranges from (2.3-58.2); settings: Canis lupus familiaris, po; outline: as §2

| Structure (SMILES) | ED50 [1] | inhibition in vivo at 5 mg/kg [2] | Inhibition [3] | inhibition in vivo at 4 mg/kg [6] | inhibition in vivo at 1 mg/kg [8] | inhibition in vivo at 8 mg/kg [9] | inhibition in vivo at 2 mg/kg [11] | other results |
| --- | --- | --- | --- | --- | --- | --- | --- | --- |
| Cc1nc2c(C/C=C/c3ccccc3)cccn2c1CC#N | 12 mg/kg | 4% | 27% | – | – | – | – | – |
| Cc1nc2c(/C=C/Cc3ccccc3)cccn2c1CC#N | 4 mg/kg | 78% | – | 53% | 69% | 82% | – | ED50 [4]: 4 mg/kg; inhibition in vivo at 2 mg/kg [5]: 43%; inhibition in vivo at 0.1 mg/kg [7]: 9%; ED50 [10]: 1 mg/kg |
| Cc1nc2c(/C=C\Cc3ccccc3)cccn2c1C | 6.6 mg/kg | – | 96% | 13% | 24% | 54% | 47% | – |
| Cc1nc2c(/C=C\c3ccccc3)cccn2c1CC#N | 2 mg/kg | – | 49% | 0% | 79% | 41% | 76% | – |
| Cc1nc2c(C#Cc3ccccc3)nccn2c1C | 3.7 mg/kg | 0% | 0% | – | – | 11% | – | – |
| Cc1nc2c(/C=C/c3ccccc3)cccn2c1C | 10.4 mg/kg | – | 39% | – | – | 3% | 26% | – |
| Cc1nc2c(/C=C\c3ccsc3)cccn2c1C | 24 mg/kg | – | 54% | 38% | 64% | 79% | 82% | ED50 [4]: 4.8 mg/kg; inhibition in vivo at 2 mg/kg [5]: 5% |
| Cc1nc2c3c(ccn2c1CC#N)CCC(c1ccccc1)O3 (stereo not given) | 1.7 mg/kg | – | – | – | – | – | – | ED50 [12]: 3.7 mg/kg; ED50 [13]: 0.06 mg/kg |
| Cc1nc2c(CCc3ccccc3)cccn2c1N | – | – | – | – | – | – | – | ED50 [14]: 6.7 mg/kg; inhibition in vivo at 0.1 mg/kg [7]: 26%; ED50 [10]: 1 mg/kg |
| Cc1nc2c(C/C=C\c3ccccc3)cccn2c1N | 6.4 mg/kg | 20% | 4% | – | – | 0% | – | – |
| Cc1nc2c(/C=C\c3ccccc3)nccn2c1C | 5.2 mg/kg | 0% | 74% | – | – | 0% | – | – |
| C/C(=C\c1cccn2c(C)c(C)nc12)c1ccccc1 | – | – | 98% | 17% | 72% | 37% | 65% | – |
| Cc1nc2c(OCc3ccccc3)cccn2c1C | 10 mg/kg | – | 99% | 0% | 90% | 26% | – | – |
| Cc1nc2c(/C=C\c3ccccc3)cccn2c1C | – | 86% | 83% | 37% | 62% | 74% | 76% | ED50 [4]: 4.8 mg/kg; inhibition in vivo at 2 mg/kg [5]: 25%; ED50 [10]: 0.7 mg/kg |
| Cc1nc2c(/C=C\Cc3ccccc3)cccn2c1N | 8.6 mg/kg | – | 52% | 0% | 32% | – | – | – |
| C/C(=C\c1ccccc1)c1cccn2c(C)c(C)nc12 | 5 mg/kg | – | 71% | – | – | 29% | 44% | – |
| Cc1nc2cccc(/C=C/c3ccccc3)n2c1C | 5.5 mg/kg | 0% | – | 0% | – | – | – | – |
| Cc1nc2cc(/C=C/c3ccccc3)ccn2c1C | – | 0% | 40% | – | – | 0% | – | – |
| Cc1nc2ccc(/C=C/c3ccccc3)cn2c1C | 1.7 mg/kg | 0% | 55% | – | – | 0% | – | – |
| C(=C/c1cccn2c3c(nc12)CCCC3)/c1ccccc1 | 7.3 mg/kg | – | 62% | – | – | – | 0% | – |
| C(=C/c1cccn2c3c(nc12)CCC3)/c1ccccc1 | 5.2 mg/kg | 8% | 24% | – | – | – | – | – |
| Cc1nc2c(C/C=C\c3ccccc3)cccn2c1C | 5.5 mg/kg | 0% | 58% | – | – | 0% | – | – |
| Cc1nc2c(/C=C/c3ccccc3)cccn2c1N | 13 mg/kg | 0% | 33% | – | – | 6% | 24% | – |
| Cc1nc2c(/C=C/c3ccccc3)cccn2c1CC#N | 3 mg/kg | 18% | 18% | – | – | 2% | 0% | – |
| CCc1nc2c(/C=C\c3ccccc3)cccn2c1C | – | – | 96% | – | – | 21% | 42% | – |
| Cc1nc2c(/C=C\c3ccccc3)cccn2c1N | 23 mg/kg | 67% | 83% | – | 66% | 4% | 62% | inhibition in vivo at 2 mg/kg [5]: 0% |
| CCc1c(C)nc2c(/C=C\c3ccccc3)cccn12 | 0.8 mg/kg | – | 65% | – | – | 21% | 12% | – |

Reference: ChEMBL document CHEMBL1124543, “Antiulcer agents. 4. Conformational considerations and the antiulcer activity of substituted imidazo[1,2-a]pyridines and related analogues” (1989)
